Tests used:
[1] = target: Serine/threonine-protein kinase STK11 (Homo sapiens) (UniProt Q15831); test: Binding affinity to wild-type human full length LKB1 (M1 to Q433 residues) expressed in bacterial expression system assessed as residual binding level at 1 uM by Kinomescan method relative to control
Summary of the method: (§1)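 Active-site-directed KinomeScan competition binding panel covering 468 kinases, compound tested at 1 μM. Each readout is the kinase signal remaining with compound, expressed as a percentage of the DMSO control. […]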

[2] = target: Ribosomal protein S6 kinase alpha-3 (Homo sapiens) (UniProt P51812); test: Binding affinity to wild-type human partial length C-terminal RSK2 kinase domain 2 (V402 to S715 residues) expressed in mammalian expression system assessed as residual binding level at 1 uM by Kinomescan method relative to control
[3] = target: Serine/threonine-protein kinase PAK 1 (Homo sapiens) (UniProt Q13153); test: Binding affinity to wild-type human partial length PAK1 (S149 to H545 residues) expressed in bacterial expression system assessed as residual binding level at 1 uM by Kinomescan method relative to control
[4] = target: Serine/threonine-protein kinase SIK1 (Homo sapiens) (UniProt P57059); test: Binding affinity to wild-type human partial length SIK (M1 to Y304 residues) expressed in bacterial expression system assessed as residual binding level at 1 uM by Kinomescan method relative to control
Summary of the method: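 Active site-directed competition binding panel (KinomeScan, 468 kinases). Test compound at 1 μM. Read-out is kinase binding remaining versus DMSO control, expressed as percent of control. Scores above 35% are treated as weak binding.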

[5] = target: Serine/threonine-protein kinase MAK (Homo sapiens) (UniProt P20794); test: Binding affinity to wild-type human partial length MAK (M1 to P314 residues) expressed in bacterial expression system assessed as residual binding level at 1 uM by Kinomescan method relative to control
Summary of the method: (§2)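 Active-site-directed competition binding panel of 468 kinases (KinomeScan), compound at 1 μM. The read-out is kinase remaining bound, given as a percentage of the DMSO control. […]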

[6] = target: Dual specificity mitogen-activated protein kinase kinase 6 (Homo sapiens) (UniProt P52564); test: Binding affinity to wild-type human partial length MEK6 (K36 to D334 residues) expressed in bacterial expression system assessed as residual binding level at 1 uM by Kinomescan method relative to control; summary of the method: as §2
[7] = target: Serine/threonine-protein kinase 26 (Homo sapiens) (UniProt Q9P289); test: Binding affinity to wild-type human full length MST4 (M1 to P416 residues) expressed in mammalian expression system assessed as residual binding level at 1 uM by Kinomescan method relative to control
Summary of the method: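 Active-site-directed competition binding panel (KinomeScan) covering 468 kinases. Test agent was screened at 1 μM. The read-out is the remaining kinase signal expressed relative to a DMSO control. Scores above 35%, taken as weak binding, were not reported.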

[8] = target: Atypical kinase COQ8A, mitochondrial (Homo sapiens) (UniProt Q8NI60); test: Binding affinity to wild-type human full length ADCK3 (M280 to Q647 residues) expressed in bacterial expression system assessed as residual binding level at 1 uM by Kinomescan method relative to control; summary of the method: as §1
[9] = target: Eukaryotic translation initiation factor 2-alpha kinase 1 (Homo sapiens) (UniProt Q9BQI3); test: Binding affinity to wild-type human partial length EIF2AK1 (Q147 to E603 residues) expressed in mammalian expression system assessed as residual binding level at 1 uM by Kinomescan method relative to control
[10] = target: Mitotic checkpoint serine/threonine-protein kinase BUB1 (Homo sapiens) (UniProt O43683); test: Binding affinity to wild-type human partial length BUB1 (Q724 to K1085 residues) expressed in mammalian expression system assessed as residual binding level at 1 uM by Kinomescan method relative to control
Summary of the method: (§3)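 KinomeScan, an active site-directed competition binding panel of 468 kinases. The test compound was at 1 μM. The readout is remaining kinase binding as a percentage of the DMSO control. Scores above 35% were treated as weak binding and not listed.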

[11] = system: Proto-oncogene tyrosine-protein kinase receptor Ret (Homo sapiens), P07949 [V804L]; test: Binding affinity to human partial length RET V804L mutant (E713 to D1014 residues) expressed in bacterial expression system assessed as residual binding level at 1 uM by Kinomescan method relative to control
Summary of the method: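 KinomeScan active site-directed competition binding panel (468 kinases), compound tested at 1 μM. Result expressed as remaining kinase signal versus DMSO control (percent of control).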

[12] = target: Tyrosine-protein kinase ITK/TSK (Homo sapiens) (UniProt Q08881); test: Binding affinity to wild-type human partial length ITK (R335 to L620 residues) expressed in bacterial expression system assessed as residual binding level at 1 uM by Kinomescan method relative to control
[13] = target: Receptor-interacting serine/threonine-protein kinase 1 (Homo sapiens) (UniProt Q13546); test: Binding affinity to wild-type human partial length RIPK1 (M1 to K305 residues) expressed in bacterial expression system assessed as residual binding level at 1 uM by Kinomescan method relative to control
[14] = target: Ribosomal protein S6 kinase alpha-5 (Homo sapiens) (UniProt O75582); test: Binding affinity to wild-type human partial length C-terminal RPS6KA5 kinase domain 2 (V390 to T718 residues) expressed in bacterial expression system assessed as residual binding level at 1 uM by Kinomescan method relative to control
[15] = target: Calcium/calmodulin-dependent protein kinase type 1B (Homo sapiens) (UniProt Q6P2M8); test: Binding affinity to wild-type human partial length CAMK1B (W9 to A311 residues) expressed in mammalian expression system assessed as residual binding level at 1 uM by Kinomescan method relative to control; summary of the method: as §3
[16] = target: Mitogen-activated protein kinase kinase kinase 11 (Homo sapiens) (UniProt Q16584); test: Binding affinity to wild-type human partial length MLK3 (I77 to W399 residues) expressed in bacterial expression system assessed as residual binding level at 1 uM by Kinomescan method relative to control
[17] = target: Serine/threonine-protein kinase haspin (Homo sapiens) (UniProt Q8TF76); test: Binding affinity to wild-type human partial length HASPIN (I452 to K798 residues) expressed in mammalian expression system assessed as residual binding level at 1 uM by Kinomescan method relative to control
[18] = target: Serine/threonine-protein kinase 35 (Homo sapiens) (UniProt Q8TDR2); test: Binding affinity to wild-type human partial length STK35 (G182 to A534 residues) expressed in bacterial expression system assessed as residual binding level at 1 uM by Kinomescan method relative to control
[19] = target: Ribosomal protein S6 kinase alpha-5 (Homo sapiens) (UniProt O75582); test: Binding affinity to wild-type human partial length N- terminal RPS6KA5 kinase domain 1 expressed in bacterial expression system assessed as residual binding level at 1 uM by Kinomescan method relative to control
[20] = target: Serine/threonine-protein kinase BRSK1 (Homo sapiens) (UniProt Q8TDC3); test: Binding affinity to wild-type human partial length BRSK1 (M1 to E754 residues) expressed in bacterial expression system assessed as residual binding level at 1 uM by Kinomescan method relative to control

Chain of Ribosomal protein S6 kinase alpha-5 (Homo sapiens) (O75582 whole entry, looked up, the tested form may be a part): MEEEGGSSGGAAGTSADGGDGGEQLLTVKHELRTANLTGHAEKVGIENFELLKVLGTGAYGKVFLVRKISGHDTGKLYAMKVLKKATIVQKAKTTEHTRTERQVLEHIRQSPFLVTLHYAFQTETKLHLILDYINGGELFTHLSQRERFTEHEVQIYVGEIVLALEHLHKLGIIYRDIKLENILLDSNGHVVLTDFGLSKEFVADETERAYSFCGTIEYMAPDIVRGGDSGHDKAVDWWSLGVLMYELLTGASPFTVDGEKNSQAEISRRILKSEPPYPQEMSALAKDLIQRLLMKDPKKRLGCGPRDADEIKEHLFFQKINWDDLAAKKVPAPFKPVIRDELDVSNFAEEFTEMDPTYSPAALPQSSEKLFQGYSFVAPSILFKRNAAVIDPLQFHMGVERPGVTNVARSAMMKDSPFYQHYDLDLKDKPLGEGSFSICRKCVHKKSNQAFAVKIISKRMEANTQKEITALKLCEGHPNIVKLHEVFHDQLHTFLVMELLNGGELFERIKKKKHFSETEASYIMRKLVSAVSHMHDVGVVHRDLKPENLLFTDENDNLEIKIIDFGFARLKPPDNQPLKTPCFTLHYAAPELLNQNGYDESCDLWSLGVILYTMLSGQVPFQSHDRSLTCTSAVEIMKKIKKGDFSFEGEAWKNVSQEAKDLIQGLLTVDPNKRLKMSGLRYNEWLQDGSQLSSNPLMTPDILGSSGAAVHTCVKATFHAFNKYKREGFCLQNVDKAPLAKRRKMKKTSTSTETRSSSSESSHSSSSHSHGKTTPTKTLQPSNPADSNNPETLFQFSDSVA
Chain of Mitotic checkpoint serine/threonine-protein kinase BUB1 (Homo sapiens) (O43683 whole entry, looked up, the tested form may be a part): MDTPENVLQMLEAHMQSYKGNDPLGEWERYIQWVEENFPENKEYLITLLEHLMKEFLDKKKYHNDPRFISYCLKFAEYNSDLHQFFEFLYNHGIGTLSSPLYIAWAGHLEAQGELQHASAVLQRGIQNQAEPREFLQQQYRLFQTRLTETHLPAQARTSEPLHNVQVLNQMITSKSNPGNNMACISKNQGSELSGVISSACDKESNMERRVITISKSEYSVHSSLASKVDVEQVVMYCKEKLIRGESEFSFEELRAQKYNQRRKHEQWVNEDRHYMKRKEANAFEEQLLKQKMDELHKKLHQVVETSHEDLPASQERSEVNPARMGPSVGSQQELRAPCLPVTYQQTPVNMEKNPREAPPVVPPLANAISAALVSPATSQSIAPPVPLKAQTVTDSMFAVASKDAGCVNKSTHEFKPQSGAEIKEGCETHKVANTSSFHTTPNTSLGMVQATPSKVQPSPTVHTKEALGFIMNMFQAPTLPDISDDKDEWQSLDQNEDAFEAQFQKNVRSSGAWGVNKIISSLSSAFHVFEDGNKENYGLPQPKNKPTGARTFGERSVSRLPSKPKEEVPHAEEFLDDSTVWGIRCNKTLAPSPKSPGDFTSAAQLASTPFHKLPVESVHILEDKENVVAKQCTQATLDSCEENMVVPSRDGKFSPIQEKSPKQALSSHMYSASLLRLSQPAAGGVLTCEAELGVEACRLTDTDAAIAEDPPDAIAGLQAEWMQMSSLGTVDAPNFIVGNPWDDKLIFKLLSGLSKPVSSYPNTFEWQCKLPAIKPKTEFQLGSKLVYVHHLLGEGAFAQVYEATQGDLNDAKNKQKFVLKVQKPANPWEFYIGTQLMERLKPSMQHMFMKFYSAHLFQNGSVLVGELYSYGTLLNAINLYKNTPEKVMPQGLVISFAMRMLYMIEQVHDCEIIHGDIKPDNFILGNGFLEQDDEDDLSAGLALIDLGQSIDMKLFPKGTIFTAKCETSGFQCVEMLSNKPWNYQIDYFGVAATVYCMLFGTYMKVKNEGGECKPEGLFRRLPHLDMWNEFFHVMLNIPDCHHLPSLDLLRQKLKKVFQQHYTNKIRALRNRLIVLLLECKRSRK
Chain of Serine/threonine-protein kinase MAK (Homo sapiens) (P20794 whole entry, the tested form may be a part): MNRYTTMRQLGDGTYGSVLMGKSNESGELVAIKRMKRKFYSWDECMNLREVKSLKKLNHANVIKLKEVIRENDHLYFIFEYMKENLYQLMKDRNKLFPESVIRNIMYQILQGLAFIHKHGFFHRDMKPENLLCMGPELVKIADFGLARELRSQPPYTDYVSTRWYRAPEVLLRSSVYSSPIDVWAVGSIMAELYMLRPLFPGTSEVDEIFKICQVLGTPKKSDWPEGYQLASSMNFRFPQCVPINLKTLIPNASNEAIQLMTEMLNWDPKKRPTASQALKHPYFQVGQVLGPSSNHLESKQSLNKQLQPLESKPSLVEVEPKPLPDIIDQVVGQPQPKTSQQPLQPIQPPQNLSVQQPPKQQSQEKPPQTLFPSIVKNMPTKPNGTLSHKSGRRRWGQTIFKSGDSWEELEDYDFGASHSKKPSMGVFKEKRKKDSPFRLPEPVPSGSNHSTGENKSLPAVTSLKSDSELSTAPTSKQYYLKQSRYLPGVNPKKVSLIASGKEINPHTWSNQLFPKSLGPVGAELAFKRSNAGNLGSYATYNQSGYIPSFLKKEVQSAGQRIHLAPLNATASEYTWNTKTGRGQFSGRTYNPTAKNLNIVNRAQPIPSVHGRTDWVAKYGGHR
Chain of Serine/threonine-protein kinase SIK1 (Homo sapiens) (P57059 whole entry, the tested form may be a part): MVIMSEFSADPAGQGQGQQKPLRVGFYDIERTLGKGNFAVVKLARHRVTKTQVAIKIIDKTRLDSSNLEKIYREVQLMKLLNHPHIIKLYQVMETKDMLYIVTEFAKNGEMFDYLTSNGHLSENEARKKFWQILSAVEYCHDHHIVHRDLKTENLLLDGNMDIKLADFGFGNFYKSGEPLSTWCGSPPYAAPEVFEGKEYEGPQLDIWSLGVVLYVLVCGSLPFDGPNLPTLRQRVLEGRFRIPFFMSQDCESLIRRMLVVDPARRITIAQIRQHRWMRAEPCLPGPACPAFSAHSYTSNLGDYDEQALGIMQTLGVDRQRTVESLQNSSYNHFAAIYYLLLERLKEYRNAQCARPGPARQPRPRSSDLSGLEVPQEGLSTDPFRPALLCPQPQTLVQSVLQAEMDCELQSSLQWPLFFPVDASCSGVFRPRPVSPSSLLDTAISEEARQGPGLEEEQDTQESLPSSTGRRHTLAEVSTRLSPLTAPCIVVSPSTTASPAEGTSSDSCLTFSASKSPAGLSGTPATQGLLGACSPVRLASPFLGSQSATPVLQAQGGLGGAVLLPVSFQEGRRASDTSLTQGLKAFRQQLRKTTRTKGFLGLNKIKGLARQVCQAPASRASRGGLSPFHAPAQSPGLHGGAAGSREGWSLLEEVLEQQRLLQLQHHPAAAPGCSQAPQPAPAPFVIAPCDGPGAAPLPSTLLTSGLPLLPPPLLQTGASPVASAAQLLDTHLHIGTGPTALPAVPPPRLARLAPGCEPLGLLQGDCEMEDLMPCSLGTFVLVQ
Chain of Serine/threonine-protein kinase STK11 (Homo sapiens) (Q15831 whole entry, the tested form may be a part): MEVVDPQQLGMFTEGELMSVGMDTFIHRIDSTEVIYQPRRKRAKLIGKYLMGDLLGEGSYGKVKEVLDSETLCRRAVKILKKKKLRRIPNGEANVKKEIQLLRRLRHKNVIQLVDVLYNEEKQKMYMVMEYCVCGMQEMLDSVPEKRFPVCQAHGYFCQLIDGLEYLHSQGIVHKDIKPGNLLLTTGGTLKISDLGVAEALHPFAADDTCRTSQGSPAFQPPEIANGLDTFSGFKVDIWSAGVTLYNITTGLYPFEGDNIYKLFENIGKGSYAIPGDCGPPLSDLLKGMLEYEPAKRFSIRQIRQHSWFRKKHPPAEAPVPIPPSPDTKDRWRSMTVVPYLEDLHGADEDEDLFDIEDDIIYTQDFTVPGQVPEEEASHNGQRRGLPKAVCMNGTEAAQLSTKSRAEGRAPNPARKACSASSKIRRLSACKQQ
Chain of Calcium/calmodulin-dependent protein kinase type 1B (Homo sapiens) (Q6P2M8 whole entry, the tested form may be a part): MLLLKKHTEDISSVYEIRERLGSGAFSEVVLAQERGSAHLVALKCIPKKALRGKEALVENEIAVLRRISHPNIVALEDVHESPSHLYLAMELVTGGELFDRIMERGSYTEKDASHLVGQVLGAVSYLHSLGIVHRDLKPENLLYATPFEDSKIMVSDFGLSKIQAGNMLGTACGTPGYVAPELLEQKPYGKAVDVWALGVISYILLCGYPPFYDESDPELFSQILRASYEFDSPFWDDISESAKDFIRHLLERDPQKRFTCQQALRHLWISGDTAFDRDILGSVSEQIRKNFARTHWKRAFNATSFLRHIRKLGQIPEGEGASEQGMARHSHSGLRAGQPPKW
Chain of Dual specificity mitogen-activated protein kinase kinase 6 (Homo sapiens) (P52564 whole entry, the tested form may be a part): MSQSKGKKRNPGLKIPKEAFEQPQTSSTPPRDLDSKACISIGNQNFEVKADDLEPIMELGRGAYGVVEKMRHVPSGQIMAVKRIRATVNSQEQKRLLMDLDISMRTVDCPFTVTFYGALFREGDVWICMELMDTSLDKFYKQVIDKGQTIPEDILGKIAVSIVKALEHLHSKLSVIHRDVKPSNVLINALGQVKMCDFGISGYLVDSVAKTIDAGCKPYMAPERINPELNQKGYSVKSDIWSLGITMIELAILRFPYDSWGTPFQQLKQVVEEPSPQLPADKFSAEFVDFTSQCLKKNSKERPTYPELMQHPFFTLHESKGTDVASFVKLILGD
Chain of Eukaryotic translation initiation factor 2-alpha kinase 1 (Homo sapiens) (Q9BQI3 whole entry, the tested form may be a part): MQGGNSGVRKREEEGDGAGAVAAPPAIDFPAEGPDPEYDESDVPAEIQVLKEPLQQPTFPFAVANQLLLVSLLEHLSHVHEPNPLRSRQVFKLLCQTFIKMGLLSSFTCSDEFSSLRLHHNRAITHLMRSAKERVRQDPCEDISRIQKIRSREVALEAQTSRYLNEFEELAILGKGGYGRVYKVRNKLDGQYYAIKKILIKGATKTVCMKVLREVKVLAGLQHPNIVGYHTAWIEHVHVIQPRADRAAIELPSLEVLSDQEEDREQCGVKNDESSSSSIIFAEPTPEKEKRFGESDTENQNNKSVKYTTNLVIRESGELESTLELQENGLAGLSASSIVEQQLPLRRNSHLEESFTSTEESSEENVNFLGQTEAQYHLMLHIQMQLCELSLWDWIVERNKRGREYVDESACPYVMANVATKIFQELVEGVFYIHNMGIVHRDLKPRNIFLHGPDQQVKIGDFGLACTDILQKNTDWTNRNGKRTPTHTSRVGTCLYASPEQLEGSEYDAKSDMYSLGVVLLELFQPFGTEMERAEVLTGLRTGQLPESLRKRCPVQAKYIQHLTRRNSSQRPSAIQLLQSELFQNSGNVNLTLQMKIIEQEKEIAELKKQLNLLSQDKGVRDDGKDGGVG

## C=CC(=O)Nc1ccccc1Nc1nc(Nc2ccc(N3CCN(C)CC3)cc2)ncc1C(=O)Nc1c(C)cccc1Cl
[1]
  Activity: 100%
[2]
  Activity: 100%
[3]
  Activity: 100%
[4]
  Activity: 1%
[5]
  Activity: 70%
[6]
  Activity: 99%
[7]
  Activity: 85%
[8]
  Activity: 100%
[9]
  Activity: 100%
[10]
  Activity: 88%
[11]
  Activity: 100%
[12]
  Activity: 100%
[13]
  Activity: 100%
[14]
  Activity: 100%
[15]
  Activity: 98%
[16]
  Activity: 100%
[17]
  Activity: 100%
[18]
  Activity: 100%
[19]
  Activity: 100%
[20]
  Activity: 100%
